Most compounds without a hit are left out; they make up all but 9.4% or so of the library.
Mdm2 MdmX PPI – inhibitors of human Mdm2-MdmX association, primary screen, cell-based, luminescence, split luciferase, SaOS-2, uHTS. Protein Mdm4 (Homo sapiens) + E3 ubiquitin-protein ligase Mdm2 (Homo sapiens), …. SaOS-2 split-luciferase Mdm2/MdmX complementation. inhibition, % at 8 µM. actives 3% (n = 330,000);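 active = inhibition of at least 50% at 8 µM in the primary screen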
Beta cell apopt – inhibitors of cytokine-induced beta cell apoptosis, primary screen, luminescence. INS-1E cytokine-induced death, ATP luminescence, 48 h; percent of positive-control rescue, neutral wells zero. protection from apoptosis, % (concentration not given with the values). actives 0.8% (n = 300,000). AID 435005, 2010;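 active = Every replicate reaches about 75%, or at least half do and their mean reaches it too, limit read from the data; inconclusive = At least half of replicates reach the limit but their mean does not; inactive = Under half of replicates reach the limit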;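 also: 0% = cytokine-treated negative control wells and 100% = positive control rescue; higher means more ATP so stronger rescue from cytokine killing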
SKKanGAS inh – S. pyogenes SKKanGAS growth inhibitors in kanamycin, primary screen, streptokinase expression inhibitor project, SKKanGAS strain, BacTiter-Glo luminescence. 6 h. inhibition, % at 7.5 µM. actives 1.3% (n = 300,000). AID 1662, 2009;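 active = mean replicate score, as percent of positive control median, at least 50; inconclusive = mean below 50 but one replicate at or above 50; inactive = mean and every replicate below 50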;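 also: strain carries kanamycin resistance gene driven by streptokinase promoter and grows in 40 µg/ml kanamycin; loss of luminescence reflects streptokinase promoter inhibition or plain growth inhibition; 0% = median of DMSO wells and 100% = positive control at its reference dose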
T cruzi repl – inhibitors of intracellular T. cruzi growth, primary screen, luminescence, NIH3T3 host cells. T. cruzi beta-gal in NIH3T3, 90 h. inhibition, % (test concentration not listed). actives 1.4% (n = 300,000). AID 1885, 2009;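 active = mean inhibition across valid replicates above about 55%, limit read from the data; inconclusive = mean below that limit but half or more replicates reach it; inactive = mean below it, under half of replicates reach it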;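 also: signal also drops with host cell toxicity which is not excluded here; 0% = plate median of DMSO wells and 100% = zero luminescence signal; higher percent means less beta-gal luminescence so fewer parasites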
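Incubation – ≥90 h infection period, 3 h prior cell attachment · System – NIH/3T3 fibroblasts plus reporter T. cruzi · Doses – compound pinned at 50 nL/well, DMSO · Read-out basis – percent inhibition of parasite-derived β-gal signal · Signal – luminescent β-galactosidase signal after 60 min lysis · Also added – 5000 T. cruzi trypomastigotes/well · Medium – Low-serum DMEM with 2% FBS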
Lmaj promast – Leishmania major promastigote growth inhibition, primary screen; inhibition, % at 10 µM; actives 9% (n = 200,000); Leishmania major promastigotes, resazurin fluorescence viability; AID 1063, 2008; in the data active = inhibition above about 50%;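 also: promastigotes grown with compound for 44 hours at 28 °C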
CSC inhib – cancer stem cell viability inhibitors, primary screen, luminescence; cancer stem cell-like cells viability; inhibition, % at 7.5 µM; actives 1.1% (n = 300,000); in the data active = inhibition above about 75%; inconclusive = no clear call, values can overlap the other calls; tested in HMLE shEcad cells
* = called active by the depositor.

For O=C(Oc1cccc2cccnc12)c1ccc(N2C(=O)C3C4CCC(C4)C3C2=O)cc1 (stereo unspecified) the results were Mdm2 MdmX PPI 26, Beta cell apopt -1, SKKanGAS inh 3, T cruzi repl -15, Lmaj promast 99* and CSC inhib 0.
N#Cc1ccccc1NC(=O)CSC1=Nc2ccccc2C2CC=NN12 (stereo unspecified) was read as Mdm2 MdmX PPI -6, Beta cell apopt -1, SKKanGAS inh -1, T cruzi repl -7, Lmaj promast 17 and CSC inhib 10.
`O=c1c2ccccc2nc(/C=C/c2ccc(Br)cc2)n1CCO` gave Mdm2 MdmX PPI 29, Beta cell apopt 1, SKKanGAS inh 6, T cruzi repl -13 and CSC inhib 78*.
For COc1ccc(-c2cn3cccnc3n2)cc1NC(=O)c1ccc(Br)o1 the results were Mdm2 MdmX PPI -5, Beta cell apopt 4, SKKanGAS inh -6, T cruzi repl 13, Lmaj promast 99* and CSC inhib -7.
Screening O=C(Nc1ccccc1-c1ccccc1)NC1CC2CCCC(C1)N2CCc1ccccc1 (stereo unspecified) returned Mdm2 MdmX PPI 18, Beta cell apopt 17, SKKanGAS inh -3, T cruzi repl 16 and Lmaj promast 72*.
`O=C(Nc1ccc(Cl)cc1)N(Cc1nc2ccccc2c(=O)[nH]1)Cc1cccs1` gave Mdm2 MdmX PPI -29, Beta cell apopt 5, SKKanGAS inh 6, T cruzi repl 32, Lmaj promast 85* and CSC inhib -8.
For COCCCN1C(=O)c2[nH]nc(-c3ccccc3O)c2C1c1ccc(Cl)cc1 (stereo unspecified) the results were Mdm2 MdmX PPI 29, Beta cell apopt 1, SKKanGAS inh 5, T cruzi repl -2, Lmaj promast 66* and CSC inhib 39.
`COc1cc(C(=O)NNC(=O)c2ccc3ccccc3n2)cc(OC)c1OC` gave Mdm2 MdmX PPI 50, Beta cell apopt 9 and CSC inhib 33.
For COc1ccc(CCN2C(=O)c3[nH]nc(-c4ccccc4O)c3C2c2ccccc2)cc1OC (stereo unspecified) the results were Mdm2 MdmX PPI 25, Beta cell apopt 5, SKKanGAS inh 8, T cruzi repl 0 and Lmaj promast 60*.
Screening COc1ccc2c(=O)c3c(=O)n(Cc4ccco4)c(C(C)C)nc3oc2c1 returned Mdm2 MdmX PPI 3, Beta cell apopt 1, SKKanGAS inh 8, T cruzi repl 11, Lmaj promast 9 and CSC inhib 11.
For COc1ccccc1CNC(=O)CCCNC(=O)c1ccc(Cl)cc1 the results were Mdm2 MdmX PPI -23, Beta cell apopt 3, SKKanGAS inh -2, T cruzi repl -9 and CSC inhib -12.
Screening COc1ccccc1/C=C/C(=O)c1ccccc1 returned Beta cell apopt 4, SKKanGAS inh -3, T cruzi repl 1 and CSC inhib -2.
For CNS(=O)(=O)c1cn(CC(=O)NCc2ccc(F)cc2)cc1S(=O)(=O)NC the results were Mdm2 MdmX PPI 4, Beta cell apopt -2, SKKanGAS inh -1, T cruzi repl -13 and CSC inhib -12.
For CCOC(=O)C(NC(=O)c1cccc(Cl)c1)(Nc1sc2c(c1C(N)=O)CCC2)C(F)(F)F (stereo unspecified) the results were Mdm2 MdmX PPI -7, Beta cell apopt 0, SKKanGAS inh 8, T cruzi repl 4, Lmaj promast 26 and CSC inhib -6.
`COC(=O)c1ccc(NC(=O)Cc2ccccc2)cc1` gave Mdm2 MdmX PPI -3, Beta cell apopt -4, SKKanGAS inh 0, T cruzi repl -14, Lmaj promast 76* and CSC inhib 9.
For CCn1cc2nc(SCC(=O)Nc3ccc(F)cc3F)n(Cc3ccccc3)c(=O)c2n1 the results were Mdm2 MdmX PPI 28, Beta cell apopt 9, SKKanGAS inh 1, T cruzi repl 31 and CSC inhib 5.
For OC(COc1ccc2c(c1)CCC2)CN1CCN(c2ccccc2F)CC1 (stereo unspecified) the results were Mdm2 MdmX PPI 12, SKKanGAS inh -1, T cruzi repl -4, Lmaj promast 74* and CSC inhib -9.
Screening O=c1[nH]c(CN2CCN(Cc3ccc4c(c3)OCO4)CC2)nc2ccccc12 returned Mdm2 MdmX PPI -11, Beta cell apopt -1, SKKanGAS inh 2, T cruzi repl 33, Lmaj promast 91* and CSC inhib -2.
For Cc1cc(C)c(-n2c(SCC(=O)N3CCOCC3)n[nH]c2=O)c(C)c1 the results were Mdm2 MdmX PPI 10, Beta cell apopt -6, SKKanGAS inh -4, T cruzi repl -9 and CSC inhib 17.
Screening CSc1ccccc1C(=O)OCC(=O)Nc1ccc(N2CCOCC2)cc1 returned Mdm2 MdmX PPI -11, Beta cell apopt 2 and CSC inhib -4.
Screening COC(=O)c1ccc(Oc2ccc3nnc(C)n3n2)cc1 returned Mdm2 MdmX PPI 28, Beta cell apopt -1, SKKanGAS inh 1, T cruzi repl -3, Lmaj promast -2 and CSC inhib 0.
`CSc1ccccc1NC(=O)CN(C)C(C)C(=O)Nc1ccc(C#N)cc1` (stereo unspecified) gave Mdm2 MdmX PPI 32, Beta cell apopt 6, SKKanGAS inh 1, T cruzi repl -2, Lmaj promast 56* and CSC inhib 5.
For CCN(CC(=O)Nc1cccc(OC)c1)C(=O)c1cnc(Cl)c(Cl)c1 the results were Mdm2 MdmX PPI 4, Beta cell apopt 1, SKKanGAS inh -5, T cruzi repl 1 and CSC inhib -17.
CN1CCN(S(=O)(=O)c2ccc(N3CCN(C(c4ccccc4)c4ccccc4)CC3)nc2)CC1 was read as Mdm2 MdmX PPI 6, Beta cell apopt 1, SKKanGAS inh -1, T cruzi repl 18, Lmaj promast 100* and CSC inhib -9.
O=C1NC(=S)S/C1=C\c1cc2ccccc2nc1N1CCCCC1 was read as Mdm2 MdmX PPI 45, Beta cell apopt 20, SKKanGAS inh 41, T cruzi repl -25 and CSC inhib 114*.
`O=C(O)CC1(CC(=O)Nc2ccc(C(F)(F)F)cc2)CCCC1` gave Mdm2 MdmX PPI 22, Beta cell apopt -1, SKKanGAS inh 3, T cruzi repl -4 and CSC inhib 11.
Screening CN(C)CCOCCSc1ccc(Cl)cc1 returned Mdm2 MdmX PPI -7, Beta cell apopt -4, SKKanGAS inh -3, T cruzi repl 47, Lmaj promast 98* and CSC inhib -12.
`O=c1[nH]ncc(N/N=C\c2cccs2)c1Cl` gave Mdm2 MdmX PPI 12, Beta cell apopt -1, T cruzi repl -5, Lmaj promast -4 and CSC inhib -8.
Screening COc1ccc(S(=O)(=O)NC(CC(=O)N2CCc3ccccc32)c2ccco2)cc1 (stereo unspecified) returned Mdm2 MdmX PPI 16, SKKanGAS inh -2, T cruzi repl 15, Lmaj promast 76* and CSC inhib -9.

Screening results (PubChem BioAssay)
